According to ChEMBL document CHEMBL1157680, “Isoxazole analogues bind the system xc- transporter: structure-activity relationship and pharmacophore model” (Bioorg Med Chem, 2010):
pIC50, pKi: −log10 of the molar value. Active and inactive are the calls of the source. No cut-off for these calls is given here.

What was measured:
[1] = target: T1, Cystine/glutamate transporter (Homo sapiens, UniProt Q9UPY5); assay: Inhibition of amino acid transport system xc- in human SNB19 cells assessed as [3H]L-glutamate uptake by liquid scintillation counting; format: cell-based, SNB-19
T1 sequence (Q9UPY5 whole entry): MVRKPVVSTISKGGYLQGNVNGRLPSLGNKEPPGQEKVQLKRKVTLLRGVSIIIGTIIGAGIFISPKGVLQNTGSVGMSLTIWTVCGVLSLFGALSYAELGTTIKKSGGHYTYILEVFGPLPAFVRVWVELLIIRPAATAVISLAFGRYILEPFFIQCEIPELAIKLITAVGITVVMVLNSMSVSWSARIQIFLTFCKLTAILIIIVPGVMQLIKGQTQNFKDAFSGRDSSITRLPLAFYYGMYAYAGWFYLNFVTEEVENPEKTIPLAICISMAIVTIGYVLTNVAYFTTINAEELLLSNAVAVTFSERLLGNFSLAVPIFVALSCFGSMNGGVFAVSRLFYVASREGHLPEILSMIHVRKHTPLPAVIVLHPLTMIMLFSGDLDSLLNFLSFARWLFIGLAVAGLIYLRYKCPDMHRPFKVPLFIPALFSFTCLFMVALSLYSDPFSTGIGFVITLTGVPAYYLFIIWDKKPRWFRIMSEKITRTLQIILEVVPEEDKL

[2] = target: T2, Cystine/glutamate transporter (Homo sapiens) (UniProt Q9UPY5); assay: Activity at amino acid transport system xc- in human SNB19 cells assessed as induction of L-glutamate efflux at 500 uM by fluorometric assay; format: cell-based; details: SNB-19
T2 sequence (whole entry): T1 sequence (Q9UPY5 whole entry)
Procedure, shortened: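 Paired SNB-19 coverslips were rinsed 10 min in Na+-free HBHS, then placed in a stirred cuvette (2 ml HBHS, 30 °C). NADP+ (1 mM) was added at 0 s and glutamate dehydrogenase (33 U) at 60 s, then the test substrate. L-Glu efflux was followed in real time as NADPH fluorescence. Triton X-100 (0.5%) gave total cellular L-Glu. Efflux was quantified from a cell-free standard curve.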

[3] = target: T2, Cystine/glutamate transporter (Homo sapiens); assay: Inhibition of amino acid transport system xc- in human SNB19 cells assessed as [3H]L-glutamate uptake at 500 uM by liquid scintillation counting; format: cell-based; parameters: scale not given: the % may be the effect or the level left; details: SNB-19
Procedure, shortened: (§1)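 Confluent SNB-19 glioma monolayers were refed 2 h before assay, then preincubated 5 min at 30 °C in Na+-free HEPES-buffered Hank's (choline Cl, pH 7.4). Test agent was added together with L-[3H]-glutamate plus unlabeled L-Glu (10–500 μM final). After 5 min at 30 °C, ice-cold washes stopped uptake. Cells were lysed in 0.4 M NaOH and counted by LSC. Results are % of control uptake.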

[4] = target: T1, Cystine/glutamate transporter; assay: Competitive inhibition of [3H]L-glutamate uptake at amino acid transport system xc- in human SNB19 cells by liquid scintillation counting; format: cell-based, SNB-19
Procedure, shortened: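 SNB-19 glioma monolayers were assayed in Na+-free choline-HEPES Hank's buffer, pH 7.4, at 30 °C. L-[3H]-glutamate with L-Glu (10–500 μM final) and inhibitor were added simultaneously for 5 min. Radioactivity in NaOH lysates was counted by LSC. Ki came from a replot of Km,app values, or from IC50 inhibition curves using the Cheng-Prusoff equation.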

[5] = target: T2, Cystine/glutamate transporter (Homo sapiens); assay: Inhibition of [3H]L-glutamate uptake at amino acid transport system xc- in human SNB19 cells at 500 uM by liquid scintillation counting; format: cell-based; details: SNB-19; procedure, shortened: as §1
[6] = target: T2, Cystine/glutamate transporter (Homo sapiens); assay: Inhibition of amino acid transport system xc- in human SNB19 cells assessed as [3H]L-glutamate uptake at 250 uM by liquid scintillation counting; format: cell-based; parameters: scale not given: the % may be the effect or the level left; details: SNB-19; procedure, shortened: as §1
[7] = target: T2, Cystine/glutamate transporter (Homo sapiens); details: SNB-19, 500 uM
LRM55 = assay: Inhibition of amino acid transport system xc- in rat LRM55 cells assessed as [3H]L-glutamate uptake at 500 uM by liquid scintillation counting; format: cell-based; parameters: scale not given: the % may be the effect or the level left

| SMILES | Activity [3] | Activity [6] | further results |
| --- | --- | --- | --- |
| C/C(=N\Nc1ccc([N+](=O)[O-])cc1)c1c(C(=O)O)noc1C | 22% | – | pIC50 [1]: 3.90; Activity [2]: inactive; pKi [4]: 4.22; inhibition [5]: 78% |
| Cc1ccc(-n2nc(C)c3c(C)onc3c2=O)cc1 | 94% | – | – |
| N[C@@H](Cc1c(C(=O)O)noc1CCc1ccccc1)C(=O)O | – | 70% | – |
| Cc1nn(-c2ccc(C(F)(F)F)cc2)c(=O)c2noc(C)c12 | 99% | – | – |
| Cc1nn(-c2ccc(F)cc2)c(=O)c2noc(C)c12 | 86% | – | – |
| N[C@@H](Cc1c(C(=O)O)noc1COCc1ccccc1)C(=O)O (racemic) | – | 70% | – |
| COc1ccc(-n2nc(C)c3c(C)onc3c2=O)cc1 | 92% | – | – |
| CCOC(=O)c1noc(C)c1/C(C)=N/NS(=O)(=O)c1ccccc1 | – | 96% | – |
| C/C(=N\NS(=O)(=O)c1ccccc1)c1c(C(=O)O)noc1C | – | 101% | – |
| C/C(=N\Nc1cc(C(F)(F)F)cc(C(F)(F)F)c1)c1c(C(=O)O)noc1C | 14% | – | pIC50 [1]: 3.89; Activity [2]: inactive; pKi [4]: 4.19; inhibition [5]: 86% |
| Cc1nn(-c2ccccc2)c(=O)c2noc(C)c12 | 74% | – | inhibition [5]: 26% |
| C/C(=N\Nc1ccc([N+](=O)[O-])cc1[N+](=O)[O-])c1c(C(=O)O)noc1COCc1ccc2ccccc2c1 | 95% | – | – |
| Cc1onc(C(=O)O)c1CC(N)C(=O)O (racemic) | – | 101% | – |
| Cc1nn(-c2ccc([N+](=O)[O-])cc2)c(=O)c2noc(C)c12 | 85% | – | inhibition [5]: 15% |
| CCc1onc(C(=O)O)c1C[C@H](N)C(=O)O | – | 92% | – |
| C/C(=N\Nc1ccc([N+](=O)[O-])cc1[N+](=O)[O-])c1c(C(=O)O)noc1C | 45% | 73% | pIC50 [1]: 3.54; Activity [2]: inactive; pKi [4]: 3.83 |
| COC(C)c1onc(C(=O)O)c1C[C@H](N)C(=O)O (mixture of isomers) | – | 115% | – |

| SMILES | Activity [3] | Activity [6] | further results |
| --- | --- | --- | --- |
| COCc1onc(C(=O)O)c1C[C@H](N)C(=O)O | – | 98% | – |
| Cc1onc(C(=O)O)c1C[C@H](N)C(=O)O | – | 98% | – |
| Cc1nn(-c2cccc([N+](=O)[O-])c2)c(=O)c2noc(C)c12 | 96% | – | – |
| N[C@@H](Cc1c(C(=O)O)noc1CCc1ccc2ccccc2c1)C(=O)O | – | 37% | Activity [2]: inactive; pKi [4]: 4.28; inhibition [7]: Active |
| C/C(=N\NC(=O)Nc1ccccc1)c1c(C(=O)O)noc1C | – | 76% | – |
| Cc1onc(C(=O)O)c1CC(N)P(=O)(O)O (racemic) | – | 107% | – |
| C/C(=N\Nc1ccccc1[N+](=O)[O-])c1c(C(=O)O)noc1C | 97% | – | – |
| C/C(=N\NC(N)=O)c1c(C(=O)O)noc1C | – | 91% | – |
| Cc1onc(O)c1C[C@H](N)C(=O)O | – | – | Activity (LRM55): 95% |
| C/C(=N\Nc1ccc([N+](=O)[O-])cc1[N+](=O)[O-])c1c(C(=O)O)noc1CCc1ccc2ccccc2c1 | 45% | – | pIC50 [1]: 3.65; Activity [2]: inactive; pKi [4]: 3.95 |
| Cc1nn(-c2cc(Cl)cc(Cl)c2)c(=O)c2noc(C)c12 | 89% | – | – |
| N[C@@H](Cc1c(C(=O)O)noc1CCc1cccc2ccccc12)C(=O)O | – | 47% | Activity [2]: inactive; pKi [4]: 3.93 |
| Cc1nn(-c2ccc(F)cc2F)c(=O)c2noc(C)c12 | 95% | – | – |
| C/C(=N\Nc1ccccc1)c1c(C(=O)O)noc1C | 56% | – | inhibition [5]: 44% |
| CCOC(=O)c1noc(C)c1/C(C)=N/NC(N)=O | – | 103% | – |
| Cc1nn(-c2cc(C(F)(F)F)cc(C(F)(F)F)c2)c(=O)c2noc(C)c12 | 82% | – | inhibition [5]: 18% |
